Legend:
[1] = target: ATP-dependent translocase ABCB1 (Homo sapiens, UniProt P08183); assay: Inhibition of human MDR1 expressed in MDCK-MDR1 cells assessed as calcein cell accumulation after 30 mins by spectrofluorimetry; format: cell-based
Method in brief: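 Confluent MDCK-MDR1 monolayers given test compound (0.1-100 µM) for 30 min at 37 °C, then calcein-AM at 2.5 µM final for 30 min. Washed with ice-cold PBS and read at ex 485 / em 535 nm. Fluorescence rise over untreated basal level fitted against log dose to give EC50; n ≥ 3 experiments in duplicate.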

[2] = system: Panc02; assay: Cytotoxicity against mouse Panc02 cells after 48 hrs by MTT assay; format: functional, cell-based; settings: Panc02, 48 h
Method in brief: (§1)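 Pancreatic lines kept at 37 °C, 5% CO2. AsPC1, BxPC3 and Panc02 grown in RPMI with 10% FBS. MIAPaCa2 in DMEM with 10% FBS and 2.5% horse serum. PANC1 in DMEM with 10% FBS. KCKO in RPMI with 10% FBS plus pyruvate, HEPES and glutamine. KP02 in DMEM/F12 with 10% FBS.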

[3] = Cytotoxicity against mouse Kp02 cells after 48 hrs by MTT assay; format: functional, cell-based; method in brief: as §1
[4] = Cytotoxicity against mouse KCKO cells after 48 hrs by MTT assay; format: functional, cell-based; method in brief: as §1
[5] = system: MIA PaCa-2; assay: Cytotoxicity against human MIAPaCa2 cells after 48 hrs by MTT assay; format: functional, cell-based; settings: MIA PaCa-2, 48 h; method in brief: as §1
[6] = system: BXPC-3; assay: Cytotoxicity against human BxPC3 cells after 48 hrs by MTT assay; format: functional, cell-based; settings: BXPC-3, 48 h; method in brief: as §1
[7] = system: ASPC1; assay: Cytotoxicity against human AsPC1 cells after 48 hrs by MTT assay; format: functional, cell-based; settings: ASPC1, 48 h; method in brief: as §1

Sequence of ATP-dependent translocase ABCB1 (P08183 whole entry): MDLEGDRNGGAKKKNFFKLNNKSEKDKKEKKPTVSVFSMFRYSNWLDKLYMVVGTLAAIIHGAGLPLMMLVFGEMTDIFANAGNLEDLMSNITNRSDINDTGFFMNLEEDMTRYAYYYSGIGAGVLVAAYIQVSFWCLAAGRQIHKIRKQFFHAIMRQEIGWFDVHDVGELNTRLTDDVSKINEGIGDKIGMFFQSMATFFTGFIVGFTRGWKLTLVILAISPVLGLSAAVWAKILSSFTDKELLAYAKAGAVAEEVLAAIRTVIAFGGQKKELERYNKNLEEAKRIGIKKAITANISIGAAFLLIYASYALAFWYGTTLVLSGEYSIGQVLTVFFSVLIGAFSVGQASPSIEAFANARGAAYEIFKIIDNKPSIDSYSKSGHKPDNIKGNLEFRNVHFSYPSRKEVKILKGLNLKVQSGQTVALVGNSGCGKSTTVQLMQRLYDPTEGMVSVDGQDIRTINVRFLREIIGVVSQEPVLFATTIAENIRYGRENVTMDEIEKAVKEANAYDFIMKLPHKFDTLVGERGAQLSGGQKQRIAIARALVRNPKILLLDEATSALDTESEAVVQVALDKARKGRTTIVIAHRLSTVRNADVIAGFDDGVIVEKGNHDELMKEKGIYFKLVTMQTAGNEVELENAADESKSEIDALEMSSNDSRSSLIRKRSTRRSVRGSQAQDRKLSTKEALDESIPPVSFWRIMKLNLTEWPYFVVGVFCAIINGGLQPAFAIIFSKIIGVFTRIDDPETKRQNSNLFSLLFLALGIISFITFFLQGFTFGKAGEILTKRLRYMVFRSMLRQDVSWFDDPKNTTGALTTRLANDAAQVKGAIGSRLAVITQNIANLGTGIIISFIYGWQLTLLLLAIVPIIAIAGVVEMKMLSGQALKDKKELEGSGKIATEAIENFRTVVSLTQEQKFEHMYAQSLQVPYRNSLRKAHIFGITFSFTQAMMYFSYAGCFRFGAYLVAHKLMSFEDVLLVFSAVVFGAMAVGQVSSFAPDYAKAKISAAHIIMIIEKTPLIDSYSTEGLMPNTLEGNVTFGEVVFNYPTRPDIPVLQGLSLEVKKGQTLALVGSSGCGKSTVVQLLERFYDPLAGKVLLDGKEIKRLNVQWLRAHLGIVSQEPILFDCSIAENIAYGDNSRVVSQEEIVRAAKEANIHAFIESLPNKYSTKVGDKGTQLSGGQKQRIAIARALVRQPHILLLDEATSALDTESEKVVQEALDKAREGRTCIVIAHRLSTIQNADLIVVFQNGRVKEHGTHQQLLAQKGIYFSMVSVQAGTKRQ

c1ccc2c(c1)ccn2CCCCN1CCN(C2CCCCC2)CC1
EC50 [1]: 0.46 µM | EC50 [2]: > 100 µM | EC50 [3]: 70 µM | EC50 [4]: 67 µM | EC50 [5]: 79 µM | EC50 [6]: > 100 µM | EC50 [7]: > 100 µM

COc1cc2c(cc1OC)CN(CCCCn1ccc3ccccc31)CC2
EC50 [1]: 6.09 µM | EC50 [2]: > 100 µM | EC50 [3]: 49 µM | EC50 [4]: 77 µM | EC50 [5]: 40 µM | EC50 [6]: > 100 µM | EC50 [7]: > 100 µM
